A selection: hits, their analogues and other compounds. The true share with any hit is near 3.5%.
HIV Rev-RRE inh: disrupts HIV-1 Rev binding to RRE RNA; P05866; Rev peptide-RRE RNA binding, FRET; inhibition, % at 8 µM; actives 0.79% (n = 97,000);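 active means inhibition above the screen-wide mean plus 3 SD, cut at about 35% in these data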
Target sequence (P05866 whole entry, looked up): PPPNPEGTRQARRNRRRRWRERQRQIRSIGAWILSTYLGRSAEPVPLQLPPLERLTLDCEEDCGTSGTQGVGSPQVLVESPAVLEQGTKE
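Test system: Cy5-tagged RRE RNA duplex with fluorescein-tagged Rev peptide; Probe or stimulus: labelled Rev peptide; Schedule: 5 min preincubation and 15 min binding, 25 °C; Signal: FRET fluorescence readout; Evaluation: % inhibition from 671/540 nm acceptor-to-donor ratio, scaled between controls; Control set: DMSO and neomycin B.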
ERa coact inh: blocks coactivator binding to human estrogen receptor alpha. TR-FRET ER-alpha LBD / SRC-1 peptide, estradiol-bound. inhibition, % at 25.6 µM. actives 1.7% (n = 86,000). AID 629; in the data active means inhibition above about 50%
ERb coact inh: blocks coactivator binding to human estrogen receptor beta. Q92731. TR-FRET ER-beta LBD / SRC1-Cy5 peptide binding; receptor agonist-loaded with 1 µM estradiol. inhibition, % at 25.6 µM. actives 1.3% (n = 86,000). AID 633;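 active means compounds whose percent inhibition of the receptor-coactivator binding signal exceeds about 50% in the single-dose screen, limit read from the data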
sEH inhibitor: inhibitors of human soluble epoxide hydrolase; P34913; recombinant human sEH enzymatic activity assay; inhibition, % at 2 µM; actives 0.34% (n = 91,000); AID 707; in the data active means inhibition above about 80%
Target sequence (P34913 whole entry, looked up): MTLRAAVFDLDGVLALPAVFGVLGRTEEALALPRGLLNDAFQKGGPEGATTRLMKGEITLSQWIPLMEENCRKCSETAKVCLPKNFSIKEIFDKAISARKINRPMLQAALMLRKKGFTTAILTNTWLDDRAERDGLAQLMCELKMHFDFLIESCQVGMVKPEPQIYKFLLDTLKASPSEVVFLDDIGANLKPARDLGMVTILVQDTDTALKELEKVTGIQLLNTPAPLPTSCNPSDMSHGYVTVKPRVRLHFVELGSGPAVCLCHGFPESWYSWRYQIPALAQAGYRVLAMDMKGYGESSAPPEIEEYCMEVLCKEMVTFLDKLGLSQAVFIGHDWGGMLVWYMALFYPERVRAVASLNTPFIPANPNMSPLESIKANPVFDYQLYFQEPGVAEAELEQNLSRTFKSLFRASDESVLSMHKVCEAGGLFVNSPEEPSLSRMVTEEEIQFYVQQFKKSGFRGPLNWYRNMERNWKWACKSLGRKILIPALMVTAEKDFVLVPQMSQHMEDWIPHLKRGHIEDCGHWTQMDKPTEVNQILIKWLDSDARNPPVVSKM
sEH activator: increases human soluble epoxide hydrolase activity. P34913. purified human sEH enzymatic activity, activator screen. activation, % at 2 µM. actives 0.04% (n = 91,000). AID 717; in the data active means activation above about 37%
ERa coact pot: enhances coactivator binding to human estrogen receptor alpha; AID 639; actives 1.3% (n = 86,000); TR-FRET ERalpha-LBD/SRC-Cy5 coactivator binding, 2 h; 100 = basal binding, no effect; P03372; coactivator binding (% of control), % at 25.6 µM; in the data active means activity above about 200%;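 further: binding measured in presence of low estradiol as agonist stimulus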
Numbers stand for hits; [ ] = remark or other dose.

Results for COc1ccc2nc(SCC(=O)N3CCN(c4ccc(F)cc4)CC3)c(C#N)cc2c1 ?
HIV Rev-RRE inh: inactive; ERa coact inh: inactive; ERb coact inh: inactive; sEH inhibitor: inactive; sEH activator: inactive; ERa coact pot: 481[fluorescence artefact?]

What do the screens show for `O=C(Nc1nc(-c2nc3ccccc3s2)cs1)C1COc2ccccc2O1` (configuration not stated)?
ERa coact inh: 68; ERb coact inh: inactive; ERa coact pot: inactive

How did CCOC(=O)c1c(NC(=O)CSc2nnc3c(n2)[nH]c2ccccc23)sc2c1CCN(C)C2 do in these assays?
HIV Rev-RRE inh: inactive; sEH inhibitor: inactive; sEH activator: inactive

Results for Cn1cnnc1SCC(=O)Nc1ccc2nc(SCc3ccccc3)sc2c1 ?
HIV Rev-RRE inh: inactive; ERa coact inh: inactive; ERb coact inh: inactive; sEH inhibitor: inactive; sEH activator: inactive; ERa coact pot: 366.2[fluorescence artefact?]

Results for Cn1c(=O)[nH]c(=O)c2c1nc1n2CCN1Cc1ccccc1 ?
HIV Rev-RRE inh: inactive; sEH inhibitor: inactive; sEH activator: inactive

What do the screens show for `Cc1csc(/C(C#N)=N/O)n1`?
HIV Rev-RRE inh: inactive; ERa coact inh: inactive; ERb coact inh: inactive; sEH inhibitor: inactive; sEH activator: inactive; ERa coact pot: inactive

How did CCCc1cc(N2CCN(c3ccccn3)CC2)n2nc(C)c(-c3ccccc3)c2n1 do in these assays?
HIV Rev-RRE inh: inactive; ERa coact inh: inactive; ERb coact inh: inactive; ERa coact pot: 241.8[fluorescence artefact?]

What do the screens show for `NC(=O)CSc1ncnc2c1oc1ccccc12`?
HIV Rev-RRE inh: inactive; ERa coact inh: inactive; ERb coact inh: inactive; sEH inhibitor: inactive; sEH activator: inactive; ERa coact pot: inactive

How did NC1=CC(=O)c2cccc3cccc1c23 do in these assays?
HIV Rev-RRE inh: 56; ERa coact inh: 86[fluorescence artefact?]; ERb coact inh: 76[fluorescence artefact?]; sEH inhibitor: inactive; sEH activator: inactive; ERa coact pot: inactive

How did Cn1c(C(=O)NCCN2CCCCCC2)cc2c(=O)n(C)c3ccccc3c21 do in these assays?
HIV Rev-RRE inh: inactive; ERa coact inh: 72[fluorescence artefact?]; ERb coact inh: inactive; sEH inhibitor: inactive; sEH activator: inactive; ERa coact pot: inactive

What do the screens show for `COC(=O)c1ccc(S(=O)(=O)N(Cc2cc3cc4c(cc3[nH]c2=O)OCO4)C2CCCCC2)cc1`?
ERa coact inh: inactive; ERb coact inh: inactive; ERa coact pot: 306

How did C/C(N)=C(/C#N)C(=O)CSc1nnc(Cc2ccccc2F)n1N do in these assays?
HIV Rev-RRE inh: inactive; ERa coact inh: 68.7; ERb coact inh: 81.1; sEH inhibitor: inactive; sEH activator: inactive; ERa coact pot: inactive

How did O=C(CCSc1nnc2scc(-c3ccccc3)n12)Nc1nc(-c2ccccc2)ns1 do in these assays?
HIV Rev-RRE inh: inactive; ERa coact inh: inactive; ERb coact inh: inactive; sEH inhibitor: inactive; sEH activator: inactive; ERa coact pot: inactive

What do the screens show for `N#C/C(=C\c1ccc(N2CCCC2)c([N+](=O)[O-])c1)c1nc2ccccc2[nH]1`?
HIV Rev-RRE inh: 37; sEH inhibitor: inactive; sEH activator: inactive

Results for CC(C)Sc1nc(SCC(=O)NCc2ccco2)c2c3c(sc2n1)COC(C)(C)C3 ?
ERa coact inh: inactive; ERb coact inh: inactive; ERa coact pot: inactive

How did Cc1ccc(-c2n[nH]c(=S)n2/N=C/C=C\c2ccccc2[N+](=O)[O-])cc1 do in these assays?
HIV Rev-RRE inh: inactive; ERa coact inh: 52; ERb coact inh: inactive; sEH inhibitor: inactive; sEH activator: inactive; ERa coact pot: 270[fluorescence artefact?]

How did O=C(COc1ccc(Cl)cc1)Nc1ccc(N2CCN(C(=O)c3ccco3)CC2)cc1 do in these assays?
HIV Rev-RRE inh: inactive; sEH inhibitor: inactive; sEH activator: inactive

What do the screens show for `CCC(=O)Nc1c2c(nn1-c1cccc(Cl)c1)CSC2`?
ERa coact inh: inactive; ERb coact inh: inactive; ERa coact pot: inactive

Results for O=S(=O)(NCc1csc(-c2cccnc2)n1)c1ccc(Cl)s1 ?
HIV Rev-RRE inh: inactive; ERa coact inh: 65; ERb coact inh: 54; sEH inhibitor: inactive; sEH activator: inactive; ERa coact pot: inactive

What do the screens show for `COc1cc(C2C(C#N)=C(N)Oc3cc(N(C)C)ccc32)cc2c1OCO2` (configuration not stated)?
HIV Rev-RRE inh: 92.3[fluorescence artefact?]; ERa coact inh: inactive; ERb coact inh: inactive; sEH inhibitor: inactive; sEH activator: inactive; ERa coact pot: inactive

What do the screens show for `COc1ccc(CN2C(=O)[C@@H]3C(c4ccc(F)cc4)=NO[C@@H]3C2=O)cc1`?
HIV Rev-RRE inh: inactive; ERa coact inh: inactive; ERb coact inh: inactive; sEH inhibitor: inactive; sEH activator: 38; ERa coact pot: inactive

What do the screens show for `CCOc1ccccc1-c1nc(-c2cc3ccccc3nc2OC)no1`?
HIV Rev-RRE inh: inactive; ERa coact inh: inactive; ERb coact inh: 67; sEH inhibitor: inactive; sEH activator: inactive; ERa coact pot: inactive

What do the screens show for `COc1ccc2cc(C#N)c(SCC(=O)N3CCCC3)nc2c1`?
HIV Rev-RRE inh: inactive; ERa coact inh: inactive; ERb coact inh: inactive; sEH inhibitor: inactive; sEH activator: inactive; ERa coact pot: inactive

What do the screens show for `c1ccc2[nH]c(CSc3ncnc4c3oc3ccccc34)nc2c1`?
HIV Rev-RRE inh: inactive; ERa coact inh: inactive; ERb coact inh: inactive; sEH inhibitor: inactive; sEH activator: inactive; ERa coact pot: inactive

What do the screens show for `COc1ccc(C2N(S(=O)(=O)c3ccccc3)CCN2S(=O)(=O)c2ccc(C)cc2)cc1` (configuration not stated)?
HIV Rev-RRE inh: inactive; ERa coact inh: inactive; ERb coact inh: inactive; sEH inhibitor: inactive; sEH activator: inactive; ERa coact pot: inactive

Results for CCN(CC(=O)Nc1ccccc1C(=O)OC)S(=O)(=O)c1ccc(OC)cc1 ?
HIV Rev-RRE inh: inactive; ERa coact inh: inactive; ERb coact inh: inactive; ERa coact pot: inactive

What do the screens show for `O=C(Cn1c(=O)oc2cc(S(=O)(=O)N3CCCCCC3)ccc21)NC1CCCCC1`?
ERa coact inh: inactive; ERb coact inh: inactive; sEH inhibitor: inactive; sEH activator: inactive; ERa coact pot: 348.5

How did O=C(CSc1ncnc2c1oc1ccccc12)NCc1ccc(F)cc1 do in these assays?
HIV Rev-RRE inh: inactive; ERa coact inh: inactive; ERb coact inh: 56.9[fluorescence artefact?]; sEH inhibitor: inactive; sEH activator: inactive; ERa coact pot: 783.9[fluorescence artefact?]

What do the screens show for `CSc1nnc(Cn2c(=O)sc3ccccc32)n1-c1cccc(Cl)c1`?
HIV Rev-RRE inh: inactive; ERa coact inh: inactive; ERb coact inh: inactive; sEH inhibitor: inactive; sEH activator: inactive; ERa coact pot: inactive

Results for CCC(=O)Nc1nc(C)c(-c2csc(Nc3ccc(S(=O)(=O)Nc4cc(C)on4)cc3)n2)s1 ?
HIV Rev-RRE inh: inactive; sEH inhibitor: inactive; sEH activator: inactive

How did CC1CCN(C(=O)Cc2nn(C)c(=O)c3ccccc23)CC1 do in these assays?
HIV Rev-RRE inh: inactive; ERa coact inh: inactive; ERb coact inh: inactive; sEH inhibitor: inactive; sEH activator: inactive; ERa coact pot: inactive

Results for Cc1ccc(C)c(NC(=S)NC(NC(=O)N(C)C)C(Cl)(Cl)Cl)c1 (configuration not stated) ?
HIV Rev-RRE inh: inactive; sEH inhibitor: inactive; sEH activator: inactive
